ChEMBL document CHEMBL1148541, “Biological evaluation of 1-alkyl-3-phenylthioureas as orally active HDL-elevating agents” (Bioorg Med Chem Lett, 2006)

Experiments:
Assay type in all cases: functional
[1] = tested on: Rattus norvegicus; test: Increase of Apolipoprotein A-I level in cholesterol-fed male rats at 88 mg/kg/day relative to control
How it was run: (§1)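 Drug mixed into diet, fed ad libitum for 8 days to groups of six male Sprague–Dawley rats on a cholesterol diet. Serum Apo A-I measured by SDS–polyacrylamide gel electrophoresis or by rat competition ELISA. Reported as % change versus untreated controls, with significance set at p < 0.05.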

[2] = tested on: Rattus norvegicus; test: Increase of HDL level in cholesterol-fed male rats by ultracentrifugation method at 88 mg/kg/day relative to control
How it was run: (§2)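 Compound given in the diet, ad libitum, to groups of six male Sprague–Dawley rats on a cholesterol diet for 8 days. Serum lipoproteins were separated by classical ultracentrifugation, and HDL cholesterol was quantitated by an enzymatic colorimetric method. Results are reported as % change relative to untreated controls, with significance at p < 0.05 versus controls.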

[3] = tested on: Rattus norvegicus; test: Increase of HDL level in cholesterol-fed male rats by FPLC method at 88 mg/kg/day relative to control
How it was run: (§3)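 Groups of six male Sprague–Dawley rats on a cholesterol diet received drug in the diet, ad libitum, for 8 days. Serum lipoproteins separated by FPLC, adapted for robotic automation, and cholesterol quantitated enzymatically by colorimetry. HDL given as % change versus untreated controls, with significance set at p < 0.05.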

[4] = tested on: Rattus norvegicus; test: Weight gain in cholesterol-fed male rats at 88 mg/kg/day relative to control
How it was run: (§4)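 Groups of six male Sprague–Dawley rats on a cholesterol diet received the compound in the diet, ad libitum, over 8 days. Body weight gain is reported as % change relative to untreated controls.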

[5] = species on record: Rattus norvegicus; test: Increase in liver enzyme Alanine aminotransferase
[6] = species on record: Rattus norvegicus; test: Increase in liver enzyme Aspartate aminotransferase; parameters: concentration or dose not given beside the values
[7] = tested on: Rattus norvegicus; test: Increase of total cholesterol level in cholesterol-fed male rats at 88 mg/kg/day relative to control
How it was run: (§5)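 Dietary (ad libitum) dosing of groups of six male Sprague–Dawley rats on a cholesterol diet for 8 days. Serum total cholesterol was quantitated enzymatically by a colorimetric method and expressed as % change relative to untreated controls, with significance at p < 0.05.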

[8] = tested on: Rattus norvegicus; test: Triglyceride level in cholesterol-fed male rats at 88 mg/kg/day relative to control
How it was run: (§6)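 Male Sprague–Dawley rats on a cholesterol diet, in groups of six, received the compound in the diet ad libitum for 8 days. Serum triglycerides are expressed as % change relative to untreated controls, with significance at p < 0.05 versus controls.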

[9] = tested on: Rattus norvegicus; test: Increase of HDL level in cholesterol-fed male rats by ultracentrifugation method at 70 mg/kg/day relative to control
How it was run: (§7)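 Cholesterol-fed male Sprague–Dawley rats, six per group, given drug in the diet ad libitum for 8 days. Serum lipoproteins separated by classical ultracentrifugation and HDL cholesterol measured by an enzymatic colorimetric method. Expressed as % change versus untreated controls, with significance set at p < 0.05.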

[10] = tested on: Rattus norvegicus; test: Weight gain in cholesterol-fed male rats at 70 mg/kg/day relative to control; how it was run: as §4
[11] = tested on: Rattus norvegicus; test: Increase of total cholesterol level in cholesterol-fed male rats at 70 mg/kg/day relative to control; how it was run: as §5
[12] = tested on: Rattus norvegicus; test: Increase of HDL level in cholesterol-fed male rats by FPLC method at 70 mg/kg/day relative to control; how it was run: as §3
[13] = tested on: Rattus norvegicus; test: Increase of Apolipoprotein A-I level in cholesterol-fed male rats at 70 mg/kg/day relative to control; how it was run: as §1
[14] = tested on: Rattus norvegicus; test: Triglyceride level in cholesterol-fed male rats at 70 mg/kg/day relative to control; how it was run: as §6
[15] = tested on: Rattus norvegicus; test: Increase of Apolipoprotein A-I level in cholesterol-fed male rats at 82 mg/kg/day relative to control; how it was run: as §1
[16] = tested on: Rattus norvegicus; test: Weight gain in cholesterol-fed male rats at 82 mg/kg/day relative to control; how it was run: as §4
[17] = tested on: Rattus norvegicus; test: Increase of HDL level in cholesterol-fed male rats by ultracentrifugation method at 82 mg/kg/day relative to control; how it was run: as §2
[18] = tested on: Rattus norvegicus; test: Increase of HDL level in cholesterol-fed male rats by FPLC method at 82 mg/kg/day relative to control; how it was run: as §3
[19] = tested on: Rattus norvegicus; test: Increase of total cholesterol level in cholesterol-fed male rats at 82 mg/kg/day relative to control; how it was run: as §5
[20] = tested on: Rattus norvegicus; test: Triglyceride level in cholesterol-fed male rats at 82 mg/kg/day relative to control; how it was run: as §6
[21] = tested on: Rattus norvegicus; test: Increase of Apolipoprotein A-I level in cholesterol-fed male rats at 81 mg/kg/day relative to control; how it was run: as §1
[22] = tested on: Rattus norvegicus; test: Weight gain in cholesterol-fed male rats at 81 mg/kg/day relative to control; how it was run: as §4
[23] = tested on: Rattus norvegicus; test: Increase of HDL level in cholesterol-fed male rats by ultracentrifugation method at 81 mg/kg/day relative to control; how it was run: as §2
[24] = tested on: Rattus norvegicus; test: Increase of HDL level in cholesterol-fed male rats by FPLC method at 81 mg/kg/day relative to control; how it was run: as §3
[25] = tested on: Rattus norvegicus; test: Increase of total cholesterol level in cholesterol-fed male rats at 81 mg/kg/day relative to control; how it was run: as §5
[26] = tested on: Rattus norvegicus; test: Triglyceride level in cholesterol-fed male rats at 81 mg/kg/day relative to control; how it was run: as §6
[27] = tested on: Rattus norvegicus; test: Weight gain in cholesterol-fed male rats at 71 mg/kg/day relative to control; how it was run: as §4
[28] = tested on: Rattus norvegicus; test: Increase of HDL level in cholesterol-fed male rats by ultracentrifugation method at 71 mg/kg/day relative to control; how it was run: as §7
[29] = tested on: Rattus norvegicus; test: Increase of total cholesterol level in cholesterol-fed male rats at 71 mg/kg/day relative to control; how it was run: as §5
[30] = tested on: Rattus norvegicus; test: Increase of HDL level in cholesterol-fed male rats by FPLC method at 71 mg/kg/day relative to control; how it was run: as §3
[31] = tested on: Rattus norvegicus; test: Triglyceride level in cholesterol-fed male rats at 71 mg/kg/day relative to control; how it was run: as §6
[32] = tested on: Rattus norvegicus; test: Increase of Apolipoprotein A-I level in cholesterol-fed male rats at 73 mg/kg/day relative to control; how it was run: as §1
[33] = tested on: Rattus norvegicus; test: Increase of HDL level in cholesterol-fed male rats by ultracentrifugation method at 73 mg/kg/day relative to control; how it was run: as §2
[34] = tested on: Rattus norvegicus; test: Increase of total cholesterol level in cholesterol-fed male rats at 73 mg/kg/day relative to control; how it was run: as §5
[35] = tested on: Rattus norvegicus; test: Increase of HDL level in cholesterol-fed male rats by FPLC method at 73 mg/kg/day relative to control; how it was run: as §3
[36] = tested on: Rattus norvegicus; test: Weight gain in cholesterol-fed male rats at 73 mg/kg/day relative to control; how it was run: as §4
[37] = tested on: Rattus norvegicus; test: Triglyceride level in cholesterol-fed male rats at 73 mg/kg/day relative to control; how it was run: as §6

## Cc1ccc(Cl)cc1/N=C(\S)NCC(C)(C)C
[1]
  Activity: 89%
[2]
  Activity: 122%
[3]
  Activity: 196%
[4]
  Activity: 7%
[5]
  Activity: 111%
[6]
  Activity: 49%
[7]
  Activity: 3%
[8]
  Activity: -66%

## CCC/N=C(\S)Nc1cc(Cl)ccc1CC
[9]
  Activity: 101%
[10]
  Activity: -33%
[11]
  Activity: 28%
[12]
  Activity: 369%
[13]
  Activity: 43%
[14]
  Activity: -61%

## Cc1ccc(Cl)cc1N/C(S)=N/C(C)C(C)(C)C (centres undefined)
[15]
  Activity: 34%
[16]
  Activity: -24%
[17]
  Activity: 93%
[18]
  Activity: 109%
[19]
  Activity: 15%
[20]
  Activity: -35%

## CCC(C)(C)/N=C(\S)Nc1cc(Cl)ccc1C
[21]
  Activity: 64%
[22]
  Activity: 15%
[23]
  Activity: 55%
[24]
  Activity: 39%
[25]
  Activity: -10%
[26]
  Activity: -14%

## CCC/N=C(\S)Nc1cc(C)ccc1OC
[27]
  Activity: -16%
[28]
  Activity: 84%
[29]
  Activity: 71%
[30]
  Activity: 63%
[31]
  Activity: -38%

## CC/N=C(\S)Nc1cc(Cl)ccc1C
[32]
  Activity: 27%
[33]
  Activity: 110%
[34]
  Activity: 32%
[35]
  Activity: 215%
[36]
  Activity: -107%
[5]
  Activity: 81%
[6]
  Activity: 162%
[37]
  Activity: -64%
